In data set [1] the test system is Rattus norvegicus. Kind of data set: Increase in [1-14C]palmitoyl-CoA oxidation in po dosed Wistar rat liver homogenate after 6 days. Type of data set: functional, organism-based. In outline: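 Rats were dosed by gastric intubation for 6 days with 85 or 250 µmol TTA-equivalent in 0.5% CMC, with palmitic acid controls. Liver was homogenized in 0.25 M sucrose, 10 mM HEPES pH 7.4, 1 mM EDTA at 0-4 °C. Palmitoyl-CoA oxidation was read as acid-soluble products from [1-14C]-palmitoyl-CoA in the postnuclear fraction. Mean ± SD, n=5.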

For data set [2], the system named is Rattus norvegicus. Description: Decrease in plasma cholesterol level in po dosed Wistar rat after 6 days. Type of data set: functional, organism-based. The gist of the method: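 Male Wistar rats (170-210 g), housed in pairs with chow and water, were gavaged once daily for 6 days with test lipid in 0.5% (w/v) carboxymethylcellulose at 85 or 250 µmol TTA-equivalent per animal. Controls received palmitic acid in CMC. Plasma triacylglycerol and cholesterol were measured with an enzymatic kit, and liver levels were also determined. Values are mean ± SD, n=5 rats.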

Data set [3] deals with Rattus norvegicus. Kind of data set: Effect on fatty acid composition in Wistar rat assessed as change in liver PUFA level at dose equivalent to 85 umol of tetradecylthioacetic acid, po after 6 days. In kind it is functional. The gist of the method: (§1)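 Male Wistar rats were gavaged once daily for 6 days with compound in 0.5% CMC at 85 or 250 µmol TTA-equivalent per animal. Controls received palmitic acid. Liver was homogenized in 0.25 M sucrose/10 mM HEPES pH 7.4/1 mM EDTA at 0-4 °C. Lipids were extracted with chloroform:methanol 2:1 and spiked with 21:0 internal standard. Fatty acids were BF3-methanol transesterified and quantified as wt%. Values are mean ± SD, n=5.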

Data set [4] has as its system Rattus norvegicus. Description: Plasma concentration in Wistar rat assessed as tetradecylthioacetic acid at dose equivalent to 250 umol of tetradecylthioacetic acid, po after 6 days. In kind it is ADME, organism-based. The settings on record: in vivo, 144 h.
The subject of data set [5] is Rattus norvegicus. Description: Effect on fatty acid composition in Wistar rat assessed as change in plasma 18;2, n-6 level at dose equivalent to 250 umol of tetradecylthioacetic acid, po after 6 days. In kind it is functional.
The subject of data set [6] is Rattus norvegicus. Kind of data set: Effect on fatty acid composition in Wistar rat assessed as change in plasma 18;2, n-6 level at dose equivalent to 85 umol of tetradecylthioacetic acid, po after 6 days. In kind it is functional.
The subject of data set [7] is Rattus norvegicus. Description: Effect on fatty acid composition in Wistar rat assessed as change in plasma MUFA level at dose equivalent to 85 umol of tetradecylthioacetic acid, po after 6 days. Type of data set: functional.
Data set [8] concerns Rattus norvegicus. Kind of data set: Effect on fatty acid composition in Wistar rat assessed as change in liver LCPUFA, n-6 level at dose equivalent to 85 umol of tetradecylthioacetic acid, po after 6 days. Type of data set: functional. The gist of the method: as §1
Data set [9] concerns Rattus norvegicus. Description: Effect on fatty acid composition in Wistar rat assessed as change in plasma LCn-6/18:2 level at dose equivalent to 250 umol of tetradecylthioacetic acid, po after 6 days. Type of data set: functional.
In data set [10] the test system is Rattus norvegicus. Description: Effect on fatty acid composition in Wistar rat assessed as change in liver LCPUFA, n-6 level at dose equivalent to 250 umol of tetradecylthioacetic acid, po after 6 days. In kind it is functional. The gist of the method:
as §1

Data set [11] relates to Rattus norvegicus. Description: Induction of PPAR-alpha-regulated CPT2 activity in po dosed Wistar rat after 6 days. Type of data set: functional, organism-based. In outline: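 Wistar rats were dosed orally for 6 days (85 or 250 µmol TTA-equivalent in 0.5% CMC; palmitic acid controls). CPT-II activity was measured in the liver mitochondrial fraction, prepared from sucrose/HEPES pH 7.4/EDTA homogenate at 0-4 °C. Means ± SD from 5 rats per group.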

The subject of data set [12] is Rattus norvegicus. Description: Induction of PPAR-alpha-regulated mitochondrial HMG-CoA synthase activity in Wistar rat at dose equivalent to 250 umol of tetradecylthioacetic acid, po after 6 days relative to control. Type of data set: functional. The gist of the method:
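Wistar rats were gavaged daily for 6 days at 85 or 250 µmol TTA-equivalent in 0.5% CMC, with palmitic acid controls. HMG-CoA synthase activity was assayed in the liver postnuclear fraction by the Clinkenbeard method. Mean ± SD, 5 rats/group.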

For the compound `CCCCCCCCCCCCCCSCC(=O)OC[C@H](COP(=O)([O-])OCC[N+](C)(C)C)OC(=O)CSCCCCCCCCCCCCCC` [PHOSPHATIDYLCHOLINE], the Activity entry in the data set with Rattus norvegicus [1] was “Dose-dependent effect”; in the data set with Rattus norvegicus [2] it was “Dose-dependent effect”; in the data set on Rattus norvegicus [3], 4.91%; in the data set with Rattus norvegicus [5] it was 17.97%; in the data set on Rattus norvegicus [6] it was 19.52%; with Rattus norvegicus [7], 22.53%. Besides, the Activity in the data set on Rattus norvegicus [8] is 26.13%; in the data set on Rattus norvegicus [9] it was 1.25%; in the data set on Rattus norvegicus [10] it was 30.3%; with Rattus norvegicus [11] it was “Dose-dependent effect”. In addition, the Drug uptake with Rattus norvegicus [4] was 1.95%. The “fold change (FC)” value in the data set on Rattus norvegicus [12] turned out to be 4.

Source of the values: ChEMBL document CHEMBL1140904, “Synthesis and analysis of novel glycerolipids for the treatment of metabolic syndrome” (J Med Chem, 2009).
